Measurements published in ChEMBL document CHEMBL5715951, “Synergistic Reactivation of Latent HIV Expression by Ingenol-3-Angelate, PEP005, Targeted NF-kB Signaling in Combination with JQ1 Induced p-TEFb Activation” (PLoS Pathog, 2015).
Active and inactive are the calls of the source. The rule behind the calls is not given here.

How the values were obtained:
U1 [1] = assay: Anti retroviral activity against PEP005 treated human U1 cells harbouring complete HIV genomes with Tat gene mutation assessed as fold increase in HIV reactivation at 2 uM followed by 6 nM of PEP005 incubated for 24 hrs by flow cytometry analysis; format: functional
J-Lat A1 [2] = assay: Anti retroviral activity against PEP005 treated human J-Lat A1 cells harboring a single copy of latent HIV LTR assessed as HIV reactivation at 2 uM incubated for 24 hrs by flow cytometry analysis; format: functional, cell-based
Procedure, shortened: (§1)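 J-Lat A1 cells (RPMI1640, 10% FBS, 37°C, 5% CO2) exposed to 2 μM agent alone or combined with 6 nM PEP005 for 24 h; percentage of GFP-expressing cells by flow cytometry; Bliss independence model for synergy; ≥3 independent experiments in triplicate.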

J-Lat A1 [3] = assay: Anti retroviral activity against human J-Lat A1 cells harboring a single copy of latent HIV LTR assessed as HIV reactivation at 2 uM incubated for 24 hrs by flow cytometry analysis; format: functional, cell-based
Procedure, shortened: (§2)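 J-Lat A1 cells (single latent LTR-GFP copy) treated 24 h at fixed levels (10 nM PEP005, 500 nM SAHA, 2 μM JQ1/GSK343/Prostratin, 10 ng/ml TNF, 5 ng/ml PMA); percentage GFP-positive cells by flow cytometry.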

J-Lat A1 [4] = assay: Anti retroviral activity against PEP005 treated human J-Lat A1 cells harboring a single copy of latent HIV LTR assessed as HIV reactivation at 2 uM followed by 6 nM of PEP005 incubated for 24 hrs by flow cytometry analysis; format: functional, cell-based; procedure, shortened: as §1
[5] = Inhibition of PKCtheta/PKCdelta in HIV infected human J-Lat A cells assessed as reduction of PEP005 induced disruption of HIV latency treated at 2.5 nM relative to control; set-up: species or system J-Lat A1; scale not given: the % may be the effect or the level left; conditions: condition hiv infection
J-Lat A1 [6] = assay: Anti retroviral activity against human J-Lat A1 cells harboring a single copy of latent HIV LTR assessed as HIV reactivation at 5 ng/ml incubated for 24 hrs by flow cytometry analysis; format: functional, cell-based; procedure, shortened: as §2
J-Lat A1 [7] = assay: Anti retroviral activity against human J-Lat A1 cells harboring a single copy of latent HIV LTR assessed as HIV reactivation at 500 nM incubated for 24 hrs by flow cytometry analysis; format: functional, cell-based; procedure, shortened: as §2
J-Lat A1 [8] = assay: Induction of PKC/NF-Kappa B pathway in human J-Lat A1 cells assessed as upregulation of PKC delta at 12 nM at 1 hr by Western blotting analysis; format: cell-based
Procedure, shortened: (§3)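 One million J-Lat A1 cells incubated with 12 nM PEP005 up to 6 h; RIPA extracts with protease/phosphatase inhibitors; immunoblots for PKC isoforms, phospho-PKCδ/θ, NF-κB/p65 and phospho-IκBα (Ser32), β (Thr19/Ser23), ε (Ser18/22); band intensities by densitometry, three independent experiments.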

J-Lat A1 [9] = assay: Induction of cell cycle arrest in human J-Lat A1 cells assessed as accumulation of cells at S phase at 12 nM for 24 hrs BrdU ELISA analysis; format: functional, cell-based
Procedure, shortened: (§4)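 U1, J-Lat A1 or healthy-donor CD4+ T cells treated 24 h with 12 nM PEP005; S-phase progression by BrdU incorporation ELISA; doxorubicin […] positive control.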

J-Lat A1 [10] = assay: Effect on NF kappaB/p65 expression in human […] at 12 nM upto 6 hrs by Western blotting analysis; format: functional, cell-based; procedure, shortened: as §3
J-Lat A1 [11] = assay: Anti retroviral activity against human J-Lat A1 cells harboring a single copy of latent HIV LTR assessed as HIV reactivation at 10 nM incubated for 24 hrs by flow cytometry analysis; format: functional, cell-based; procedure, shortened: as §2
U1 [12] = assay: Induction of cell cycle arrest in human U1 cells assessed as accumulation of cells at S phase at 12 nM for 24 hrs BrdU ELISA analysis; format: functional, cell-based; procedure, shortened: as §4
[13] = Inhibition of PKCtheta/PKCdelta in HIV infected human J-Lat A cells assessed as reduction of HIV latent reactivation treated at 6 nM in presence of PKC inhibitor relative to control; set-up: species or system J-Lat A1; scale not given: the % may be the effect or the level left; conditions: condition hiv infection
Procedure, shortened: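 J-Lat A1 cells got 6 nM PEP005 together with 1, 2 or 5 μM PKCθ/δ inhibitor. HIV reactivation was read as GFP expression by RT-qPCR against PEP005-only cells. Data from at least 3 independent experiments in triplicate.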

[14] = Binding affinity of NFkappa B to HIV LTR in human J-Lat A1 cells assessed as fold increase at 12 nM by ChIP-qPCR analysis; conditions: condition hiv infection
Procedure, shortened: (§5)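 ChIP-qPCR on J-Lat A1 cells, 1x10^6 per sample, given 12 nM PEP005 with or without a PKCδ/θ inhibitor. Cells fixed in 1% formaldehyde and lysed in SDS/EDTA/Tris pH 8.1 buffer with protease inhibitors. Chromatin sonicated to 200–1500 bp. Immune complexes taken on protein A/G-agarose for 45 min, then reverse cross-linked overnight. NF-κB/p65 binding at HIV LTR read by SYBR qPCR. Data from at least 3 independent experiments in triplicate.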

[15] = Anti retroviral activity against human J-Lat A1 cells harboring a single copy of latent HIV LTR assessed as fold increase in HIV reactivation at 20 nM by flow cytometry analysis; format: functional
Procedure, shortened: (§6)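 J-Lat A1 cells exposed to PEP005 over 2–40 nM for 24 h; HIV reactivation as GFP expression by flow cytometry, fold versus untreated; viability by Live/Dead dye staining, flow cytometry.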

[16] = Cytotoxicity against human CD4+ T cells assessed as change in CD69 expression at 12 nM for 24 hrs by RT-qPCR analysis; format: toxicity, cell-based; conditions: cd4+ t cell, 0.012 µM
Procedure, shortened: (§7)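 CD4+ T cells purified from uninfected donors, treated 24 h with 12 nM; total RNA extracted and CD38, CD69, CD25 and HLA-DR transcripts measured by RT-qPCR.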

U1 [17] = assay: Anti retroviral activity against human U1 cells harbouring HIV genomes with Tat gene mutation assessed as fold increase in HIV reactivation at 6 nM by flow cytometry analysis; format: functional
CD4+ T cell [18] = assay: Induction of pro-inflammatory cytokine IL-6 expression in human CD4+ T cells at 6 to 12 nM for 24 to 72 hrs by RT-qPCR analysis; format: functional, cell-based; conditions: dose 6-12 nM, time 24-72 hrs
Procedure, shortened: (§8)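 CD4+ T cells from healthy HIV-negative donors treated with 6 or 12 nM PEP005 for 24 or 72 h; TNF-α, IFN-γ, IL-2 and IL-6 mRNA quantified by RT-qPCR normalized to GAPDH.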

[19] = Cytotoxicity against human CD4+ T cells assessed as change in CD25 expression at 12 nM for 24 hrs by RT-qPCR analysis; format: toxicity, cell-based; conditions: cd4+ t cell, 0.012 µM; procedure, shortened: as §7
J-Lat A1 [20] = assay: Induction of PKC/NF-Kappa B pathway in human J-Lat A1 cells assessed as upregulation of PKC theta at 12 nM upto 6 hrs by Western blotting analysis; format: cell-based; procedure, shortened: as §3
J-Lat A1 [21] = assay: Anti retroviral activity against human J-Lat A1 cells harboring a single copy of latent HIV LTR assessed as HIV reactivation by flow cytometry analysis; format: functional, cell-based; conditions: dose 2-40 nM; procedure, shortened: as §6
CD4+ T cell [22] = assay: Induction of pro-inflammatory cytokine IFN-gamma expression in human CD4+ T cells at 6 to 12 nM for 24 to 72 hrs by RT-qPCR analysis; format: functional, cell-based; conditions: dose 6-12 nM, time 24-72 hrs; procedure, shortened: as §8
J-Lat A1 [23] = assay: Induction of PKC/NF-Kappa B pathway in human J-Lat A1 cells assessed as upregulation of PKC mu/D at 12 nM upto 6 hrs by Western blotting analysis; format: cell-based; procedure, shortened: as §3
CD4+ T cell [24] = assay: Induction of pro-inflammatory cytokine TNF-alpha expression in human CD4+ T cells at 6 to 12 nM for 24 to 72 hrs by RT-qPCR analysis; format: functional, cell-based; conditions: dose 6-12 nM, time 24-72 hrs; procedure, shortened: as §8
CD4+ T cell [25] = assay: Induction of cell cycle arrest in human CD4+ T cells assessed as accumulation of cells at S phase at 12 nM for 24 hrs BrdU ELISA analysis; format: functional, cell-based; procedure, shortened: as §4
[26] = Induction of PKCtheta/PKCdelta phosphorylation at Ser676/Ser643 in human J-Lat A1 cells assessed as fold change measured after 30 mins; conditions: condition hiv infection, 0.5 h
[27] = target: T1, Inhibitor of nuclear factor kappa-B kinase subunit beta (Homo sapiens) (UniProt O14920); assay: Induction of IkappaB beta phosphorylation in human […] at 12 nM upto 6 hrs by Western blotting analysis; format: cell-based; conditions: J-Lat A1; procedure, shortened: as §3
T1 sequence (whole entry): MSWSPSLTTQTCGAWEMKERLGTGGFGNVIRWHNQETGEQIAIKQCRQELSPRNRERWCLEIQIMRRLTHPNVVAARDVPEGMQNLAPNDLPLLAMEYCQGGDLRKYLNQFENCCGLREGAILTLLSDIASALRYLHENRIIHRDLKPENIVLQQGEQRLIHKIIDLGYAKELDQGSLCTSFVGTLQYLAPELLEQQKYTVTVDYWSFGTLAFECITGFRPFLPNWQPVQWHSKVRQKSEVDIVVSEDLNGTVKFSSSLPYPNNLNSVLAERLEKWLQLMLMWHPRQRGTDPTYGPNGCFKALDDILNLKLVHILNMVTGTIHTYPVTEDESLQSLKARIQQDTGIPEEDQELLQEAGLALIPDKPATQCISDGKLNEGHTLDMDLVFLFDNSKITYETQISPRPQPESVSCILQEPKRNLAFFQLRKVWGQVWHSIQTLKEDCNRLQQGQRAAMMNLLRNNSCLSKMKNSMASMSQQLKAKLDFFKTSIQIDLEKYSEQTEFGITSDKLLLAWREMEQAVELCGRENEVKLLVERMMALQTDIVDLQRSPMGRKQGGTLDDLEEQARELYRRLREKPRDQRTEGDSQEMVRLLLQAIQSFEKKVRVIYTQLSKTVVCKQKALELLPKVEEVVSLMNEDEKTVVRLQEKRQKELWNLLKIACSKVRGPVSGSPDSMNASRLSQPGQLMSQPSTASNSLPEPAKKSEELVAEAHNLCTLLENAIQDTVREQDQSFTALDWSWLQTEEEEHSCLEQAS

J-Lat A1 [28] = assay: Induction of PKC/NF-Kappa B pathway in human J-Lat A1 cells assessed as upregulation of PKC alpha at 12 nM upto 6 hrs by Western blotting analysis; format: cell-based; procedure, shortened: as §3
CD4+ T cell [29] = assay: Induction of pro-inflammatory cytokine IL-2 expression in human CD4+ T cells at 6 to 12 nM for 24 to 72 hrs by RT-qPCR analysis; format: functional, cell-based; conditions: dose 6-12 nM, time 24-72 hrs; procedure, shortened: as §8
[30] = Binding affinity of NFkappa B to HIV LTR in human J-Lat A1 cells assessed as reduction in compound induced fold increase at 12 nM in presence of PKC inhibitor by ChIP-qPCR analysis relative to control; set-up: scale not given: the % may be the effect or the level left; conditions: condition hiv infection; procedure, shortened: as §5
[31] = Cytotoxicity against human CD4+ T cells assessed as change in CD38 expression at 12 nM for 24 hrs by RT-qPCR analysis; format: toxicity, cell-based; conditions: cd4+ t cell, 0.012 µM; procedure, shortened: as §7
J-Lat A1 [32] = assay: Cytotoxicity against human J-Lat A1 cells harboring a single copy of latent HIV LTR assessed as cell viability at 2 to 40 nM by Live/Dead dye staining assay; format: functional, cell-based; conditions: dose 2-40 nM; procedure, shortened: as §6

## Cc1sc2c(c1C)C(c1ccc(Cl)cc1)=N[C@@H](CC(=O)OC(C)(C)C)c1nnc(C)n1-2
U1 [1]
  fold change (FC): 250
J-Lat A1 [2]
  Activity: Active
J-Lat A1 [3]
  Activity: Active
J-Lat A1 [4]
  Activity: Active

## Cc1ccc(S(=O)(=O)/C=C/C#N)cc1
[5]
  Activity: 50%

## CC(=O)O[C@@]12C[C@@H](C)[C@@]3(O)[C@@H](C=C(CO)C[C@]4(O)C(=O)C(C)=C[C@@H]34)[C@@H]1C2(C)C
J-Lat A1 [3]
  Activity: Active

## CCCCCCCCCCCCCC(=O)O[C@@H]1[C@@H](C)[C@@]2(O)[C@@H](C=C(CO)C[C@]3(O)C(=O)C(C)=C[C@@H]23)[C@@H]2C(C)(C)[C@]12OC(C)=O
J-Lat A1 [6]
  Activity: Active

## CCCc1cc(C)[nH]c(=O)c1CNC(=O)c1cc(-c2ccnc(N3CCN(C)CC3)c2)cc2c1cnn2C(C)C
J-Lat A1 [3]
  Activity: inactive
J-Lat A1 [4]
  Activity: Active

## O=C(CCCCCCC(=O)Nc1ccccc1)NO
J-Lat A1 [7]
  Activity: Active

## C/C=C(/C)C(=O)O[C@H]1C(C)=C[C@]23C(=O)[C@@H](C=C(CO)[C@@H](O)[C@]12O)[C@H]1[C@@H](C[C@H]3C)C1(C)C [INGENOL MEBUTATE]
J-Lat A1 [8]
  Activity: Active
J-Lat A1 [9]
  Activity: inactive
J-Lat A1 [10]
  Activity: inactive
J-Lat A1 [11]
  Activity: Active
U1 [12]
  Activity: inactive
[13]
  Activity: >65%
[14]
  fold change (FC): 6
[15]
  fold change (FC): 7
[16]
  Activity: Non-Toxic
U1 [17]
  fold change (FC): 25
CD4+ T cell [18]
  Activity: inactive
[19]
  Activity: Non-Toxic
J-Lat A1 [20]
  Activity: inactive
J-Lat A1 [21]
  Activity: Dose-Dependent Effect
CD4+ T cell [22]
  Activity: inactive
J-Lat A1 [23]
  Activity: inactive
CD4+ T cell [24]
  Activity: inactive
CD4+ T cell [25]
  Activity: inactive
[26]
  fold change (FC): 2
[27]
  Activity: inactive
J-Lat A1 [28]
  Activity: inactive
CD4+ T cell [29]
  Activity: inactive
[30]
  Activity: >70%
[31]
  Activity: Non-Toxic
J-Lat A1 [32]
  Activity: inactive
